STAT3 act – STAT3 signaling activation | U3A cells, IL-6 STAT3-luciferase reporter, luminescence; 100% = signal with IL-6 EC80 alone | activation (% of control), % at 5.6 µM | actives 0.91% (n = 190,000);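 active means activation above the screen-wide mean of compound activation plus 3 SD, cut at about 130% in these data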;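 further: 0% = background luminescence of wells with medium and substrate only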
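Test system: STAT3-luciferase reporter U3A cells; Detection: reporter luminescence signal; Times: 1 h compound pre-exposure, 6 h IL-6 stimulation, 37 °C; Benchmarks: IL-6-only high control; Also added: IL-6 stimulus at 33 ng/mL final.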
APP 5'UTR act – activates APP 5'UTR luciferase reporter; AID 1276; actives 1% (n = 190,000); SH-SY5Y APP 5'UTR luciferase reporter, luminescence; zero percent = DMSO vehicle wells; activation, % at 2 µM;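 active means activation above a set limit, based on mean plus 3 SD of controls, cut at about 140% in these data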
STAT3 inh – reduces IL-6 driven STAT3 reporter signal; U3A cells, IL-6 STAT3-luciferase reporter, luminescence; host cell line lacks STAT1; inhibition, % at 5.5 µM; actives 0.89% (n = 190,000);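 active means inhibition above the mean inhibition across all screened compounds plus 3 SD, cut at about 44% in these data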;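 further: 0% = DMSO only wells and 100% = 100 µM nifuroxazide control wells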
STAT1 inh – inhibitors of IFN-gamma induced STAT1 signaling; NIH 3T3 STAT1-luciferase reporter, luminescence; inhibition, % at 5.5 µM; actives 0.35% (n = 200,000); AID 920;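 active means inhibition above a set limit, the mean inhibition across all tested compounds plus 3 SD, cut at about 34% in these data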;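 further: 0% = IFN-gamma with DMSO and 100% = IFN-gamma with 300 µM nifuroxazide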
NF-kB neuron act – NF-kB expression increase, human neuronal cells. NF-kB reporter expression; active compounds read high. AID 1239. fold change at 12.5 µM. actives 1.6% (n = 190,000); in the data active means fold change above about 3.3
STAT1 act – activators of IFN-gamma induced STAT1 signaling. NIH 3T3 STAT1-luciferase reporter, luminescence; 100% = IFN-gamma alone, no compound. activation (% of control), % at 5.5 µM. actives 2.6% (n = 200,000). AID 932;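 active means activation above the screen-wide mean activation plus 3 SD, cut at about 130% in these data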;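 further: raw ratio to IFN-gamma control signal so 100% means no change and 0% no light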
Numbers without * were called inactive; . = no result given. The list is not random: actives were taken first. Their share in the collection is about 4.9%.

SMILES | STAT3 act | APP 5'UTR act | STAT3 inh | STAT1 inh | NF-kB neuron act | STAT1 act
COCCN=C1Sc2nc3cc4c(cc3cc2CN1CC1CCCO1)OCO4 (stereo not given) | 95.3 | 11.6 | 12.0 | 11.9 | 1.18 | 88.4
CCCOc1ccc(C2C(C(=O)/C=C/c3ccco3)=C(O)C(=O)N2CCN2CCOCC2)cc1OC (stereo not given) | 105.6 | -13.1 | 0.1 | -0.2 | 1.67 | 98.2
Nc1c(Cl)nc(-c2ccccc2)nc1Cl | 96.0 | 20.0 | 9.6 | -2.0 | 1.07 | 103.5
Brc1ccc(-c2nc(-c3cccnc3)no2)o1 | 91.8 | 37.8 | 13.2 | -34.6 | 1.25 | 131.5*
CCOC(=O)C(=CNc1cc(C)ccn1)C(=O)OCC | 99.5 | 1.6 | 1.5 | 7.0 | 1.05 | 93.7
Cc1cc(C(F)F)n2nc(C(=O)Nc3sc4c(c3C#N)CCC4)nc2n1 | 104.7 | -1.7 | -8.6 | 0.5 | 1.37 | 101.8
O=C(NCC1CCCO1)c1sc2ccccc2c1Cl (stereo not given) | 89.8 | 100.6 | 11.7 | -36.3 | 3.08 | 132.4*
CCn1c(COc2cccc(C)c2)nc2ccccc21 | 82.9 | 0.6 | 23.4 | -5.0 | 1.36 | 104.6
COc1ccc(NC(=O)Nc2ccc(F)c(Cl)c2)cc1 | 95.5 | 106.3 | 10.8 | -12.7 | 2.64 | 111.8
COC(=O)c1ccc(N=NNc2ccccc2)cc1 | 99.9 | 63.3 | -2.2 | -51.6 | 2.48 | 146.0*
Nc1ccc(Nc2nc(-c3cc4ccccc4oc3=O)cs2)cc1 | 80.2 | 94.8 | 25.4 | -50.3 | 8.98* | 144.2*
C(=N\NC1=Nc2cccc3cccc1c23)/c1ccccc1 | 143.8* | -31.1 | -48.7 | -89.4 | 1.57 | 179.8*
CCn1c(=O)cc(OCC(=O)NCc2cccs2)c2ccccc21 | 94.7 | 15.5 | 9.8 | -11.4 | 1.25 | 109.4
COCCNC(=S)N/N=C(\C)c1ccccc1O | 102.7 | -78.6 | 1.6 | -1.9 | 15.2* | 101.7
COC(=O)c1ccc(COC(=O)c2ccccn2)cc1 | 103.2 | -2.7 | 0.3 | -35.7 | 1.45 | 132.8*
CCOc1cc(/C=N/N=C(N)N)ccc1OCc1ccc(Cl)cc1 | 91.1 | -26.6 | 10.4 | 7.4 | 2.57 | 93.4
O=C(COc1cc(F)ccc1[N+](=O)[O-])Nc1cccc(Br)c1 | 90.3 | 40.4 | 17.3 | -32.9 | 1.34 | 128.9*
Nc1nc2c(Cl)cc(Cl)cc2s1 | 92.8 | 2.3 | 14.3 | -18.1 | 1.18 | 114.5
Cc1cc(C(=O)O)ccc1-n1c(C)cc(/C=C(/C#N)C(=O)Nc2ccccc2)c1C | 100.0 | 26.2 | 4.3 | 1.4 | 0.96 | 97.3
C=CCn1c2ccccc2c2nnc(SCc3ccc4nonc4c3)nc21 | 98.2 | -8.0 | 7.9 | -0.4 | 1.05 | 100.3
O=C1c2ccccc2NC(c2ccc3c(c2)OCCO3)N1c1ccc2c(c1)OCCO2 (stereo not given) | 85.0 | 84.9 | 23.5 | -19.4 | 4.39* | 118.8
O=C(NN=C1C2CC3CC1CC(Cl)(C3)C2)c1ccccn1 | 106.6 | 159.4* | -6.8 | -23.8 | 1.63 | 121.0
CCOC(=O)C(C)Sc1ncnc2c1nnn2-c1ccc(F)cc1 (stereo not given) | 93.0 | 10.2 | 8.9 | -35.2 | 1.76 | 131.9*
COC(=O)c1cc(Br)c(N)cc1OC | 88.6 | -14.1 | 22.1 | 2.1 | 1.19 | 96.5
CCOC(=O)c1ccc(NC(=O)Nc2ccccn2)cc1 | 86.7 | 86.8 | 24.9 | -56.6 | 2 | 150.6*
SMILES | STAT3 act | APP 5'UTR act | STAT3 inh | STAT1 inh | NF-kB neuron act | STAT1 act
C(=N\Nc1nc(-c2ccccc2)cs1)/c1cccnc1 | 94.8 | 48.3 | 12.6 | -49.3 | 2.34 | 144.4*
Cc1ccc(Nc2nc3ccccc3[nH]2)nc1 | 106.5 | 100.3 | -4.9 | -27.2 | 5.38* | 125.1
CCOc1ccc(NC(=O)c2ccco2)cc1 | 80.7 | 119.5 | 26.5 | -6.4 | 3.88* | 105.9
CCOC(=O)c1ccc(N/C=C/C(=O)c2ccccc2)cc1 | 81.9 | 164.3* | 24.1 | -21.3 | 4.75* | 118.2
Cc1ccc(NC(=O)c2ccc(OC(=S)N3CCOCC3)cc2)cc1 | 102.1 | 25.4 | 3.5 | -33.6 | 1.42 | 130.7*
COc1ccccc1C1CC(c2cccs2)=Nc2ccccc2S1 (stereo not given) | 133.1* | 146.0* | -33.8 | -12.6 | 1.84 | 111.7
O=C(Nc1nc(-c2cccs2)c(-c2cccs2)s1)C1CCCC1 | 102.8 | -4.6 | -1.1 | -1.8 | 0.92 | 101.6
CCSc1nnc(NC(=O)c2ccc3ccccc3n2)s1 | 125.3 | 102.7 | -24.6 | -45.3 | 3.02 | 141.5*
Cc1occc1C(=O)NNC(=S)Nc1ccccc1C(F)(F)F | 102.2 | 108.2 | -4.1 | -36.0 | 0.95 | 132.9*
Brc1ccc(/C=N/Nc2ccc3ccccc3n2)cc1 | 98.6 | 29.9 | 2.1 | -28.4 | 3.27 | 125.8
Cc1c(C(=O)/C=C/c2cccs2)oc2ccc(F)cc12 | 150.7* | -8.9 | -50.8 | 1.8 | 2.59 | 98.3
CCOC(=O)c1sc2nc3n(c(=O)c2c1C)CCC3 | 87.2 | 18.3 | 15.6 | -10.2 | 0.92 | 108.9
O=C(/C=C/c1ccc(F)cc1)NCC1(c2ccccc2)CCOCC1 | 101.6 | 0.6 | -1.7 | -4.0 | 1.04 | 103.5
O=c1[nH]c(CN2CCN(c3ccc(O)cc3)CC2)nc2scc(-c3ccc(Cl)cc3)c12 | 89.8 | -61.5 | 13.9 | 7.2 | 0.8 | 93.7
Cc1ccc(NC(=O)OCc2ccccc2S(C)=O)cc1 (stereo not given) | 99.7 | 26.1 | 1.7 | -11.9 | 1.48 | 110.0
O=C(NC(=O)c1ccccc1)NC1(C(F)(F)F)OCCO1 | 118.7 | 96.9 | -16.3 | -38.7 | 4.25* | 135.2*
Cc1ccccc1CSCC(=O)Nc1c(C)n(C)n(-c2ccccc2)c1=O | 100.4 | 2.4 | 2.2 | 5.1 | 1.04 | 95.5
COc1ccc2nc(NC3=NCCC3)sc2c1 | 88.9 | 51.4 | 15.1 | -38.7 | 2.58 | 136.1*
CC(CCc1ccccc1)NC(=O)C(=O)Nc1ccccc1 (stereo not given) | 107.8 | 55.9 | -5.3 | -43.7 | 2.03 | 139.5*
CCOc1ccc2nc(N3CCC(C(=O)Nc4nnc(CC)s4)CC3)sc2c1 | 105.1 | 32.7 | -6.1 | -34.9 | 1.69 | 133.7*
CN(C)S(=O)(=O)c1cccc(NC(=O)c2ccc(N3CCOCC3)c([N+](=O)[O-])c2)c1 | 108.7 | 24.1 | -0.7 | -9.3 | 0.5 | 108.5
CN(C)c1ccc(C(=O)c2ccccc2)cc1 | 100.5 | 64.7 | 0.9 | -21.3 | 1.75 | 119.6
